The source of these data is ChEMBL document CHEMBL1681637, “Synthesis and antitubercular activity of monocyclic nitroimidazoles: insights from econazole” (Bioorg Med Chem Lett, 2011).

Broadly, the MIC is the least concentration at which growth counts as inhibited. Read a low MIC as greater potency.

Assay [1] has as its system Mycobacterium tuberculosis. The assay is described as follows: Antitubercular activity against multidrug-resistant Mycobacterium tuberculosis H37Rv after 7 days by alamar blue assay. Conditions: 168 h. Type of assay: functional. (Resazurin is reduced to fluorescent resorufin, in cell work by metabolically active cells.)
Assay [2] relates to Mycobacterium tuberculosis. The assay is described as follows: Antitubercular activity against multidrug-resistant Mycobacterium tuberculosis H37Rv under anaerobic condition after 7 days by GFP reporter gene assay. Format: functional. To be noted: 168 h. The essentials: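 GFP-expressing Mtb H37Rv, made non-replicating by the Wayne hypoxia model, was added to 2-fold DMSO serial compound dilutions inside an anaerobic chamber. Plates were held at 37 °C for 7 days under anaerobiosis, then diluted 10-fold into fresh medium and outgrown for 2 days. Fluorescence was read at ex 485/em 520 nm. MIC was the lowest concentration giving 80% fluorescence inhibition versus bacteria-only wells.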

The structures appear in SMILES notation. Converted amounts (≈) assume the structure as drawn.

As for `O=[N+]([O-])c1cn(CC(O)c2ccc(Cl)cc2)c(Br)n1` (racemic), in assay [1], the minimal inhibitory concentration (MIC) turned out to be 64 µg/mL (≈ 185 µM).

As to `O=[N+]([O-])c1cn(CC(O)c2ccc(Cl)cc2Cl)cn1` (racemic), the MIC in assay [1] turned out to be 32 µg/mL (≈ 106 µM).

The compound `Cc1nc([N+](=O)[O-])cn1CC(O)c1ccc(Cl)cc1Cl` (racemic) returned a minimum inhibitory concentration (MIC) in assay [1] of over 256 µg/mL.

For `O=[N+]([O-])c1cn(CC(O)c2ccc(Cl)cc2Cl)c(Br)n1` (racemic), the MIC in assay [1] amounted to 2 µg/mL (≈ 5.25 µM); in assay [2], 8 µg/mL (≈ 21 µM).

Take `O=[N+]([O-])c1cn(CC(O)c2ccc(F)cc2F)cn1` (racemic): the lowest concentration to inhibit growth in assay [1] (MIC) was 256 µg/mL (≈ 951 µM).

`O=[N+]([O-])c1cn(CC(O)c2ccc(F)cc2F)c(Br)n1` (racemic) showed a minimal inhibitory concentration (MIC) in assay [1] of 64 µg/mL (≈ 184 µM).

On to `O=[N+]([O-])c1cn(CC(O)c2ccc(F)cc2)c(Br)n1` (racemic), for which inhibition of growth in assay [1] (MIC) required 128 µg/mL (≈ 388 µM).

The compound `O=[N+]([O-])c1ccc(C(O)Cn2cc([N+](=O)[O-])nc2Br)cc1` (racemic) registered a minimum inhibitory concentration (MIC) in assay [1] of 64 µg/mL (≈ 179 µM).

With `O=[N+]([O-])c1cn(CC(O)c2ccc(-c3ccccc3)cc2)c(Br)n1` (racemic), the MIC in assay [1] is over 256 µg/mL.

`O=[N+]([O-])c1cn(CC(O)c2ccccc2)c(Br)n1` (racemic) came in with an MIC in assay [1] of 32 µg/mL (≈ 103 µM).

In turn, `Cc1ccc(C(O)Cn2cc([N+](=O)[O-])nc2Br)c(C)c1` (racemic) showed an MIC in assay [1] of 128 µg/mL (≈ 376 µM).

In assay [1], `O=[N+]([O-])c1cn(CC(OCc2ccc(Cl)cc2)c2ccc(Cl)cc2Cl)cn1` (racemic) came in with an MIC of over 256 µg/mL.

Consider `Cc1nc([N+](=O)[O-])cn1CC(OCc1ccc(Cl)cc1)c1ccc(Cl)cc1Cl` (racemic), for which the MIC in assay [1] was over 256 µg/mL.

For the compound `O=[N+]([O-])c1cn(CC(OCc2ccc(Cl)cc2)c2ccc(Cl)cc2Cl)c(Br)n1` (racemic), the minimum inhibitory concentration (MIC) in assay [1] is over 256 µg/mL.

In assay [1], `O=[N+]([O-])c1cn(CC(OCc2ccc(Cl)cc2)c2ccc(F)cc2F)cn1` (racemic) yielded an MIC of over 256 µg/mL.

In assay [1], `O=[N+]([O-])c1cn(CC(OCc2ccc(Cl)cc2)c2ccc(F)cc2F)c(Br)n1` (racemic) returned an MIC of over 256 µg/mL.

In turn, `O=[N+]([O-])c1cn(CC(OCc2ccccc2F)c2ccc(Cl)cc2Cl)cn1` (racemic) registered an MIC in assay [1] of over 256 µg/mL.

Compound `O=[N+]([O-])c1cn(CC(OCc2ccc(F)cc2)c2ccc(Cl)cc2Cl)cn1` (racemic) came in with an MIC in assay [1] of over 256 µg/mL.

Consider `O=[N+]([O-])c1cn(CC(OCc2ccccc2F)c2ccc(Cl)cc2Cl)c(Br)n1` (racemic), for which the MIC in assay [1] is over 256 µg/mL.

For the compound `O=[N+]([O-])c1cn(CC(OCc2ccc(F)cc2)c2ccc(Cl)cc2Cl)c(Br)n1` (racemic), the minimal inhibitory concentration (MIC) in assay [1] is over 256 µg/mL.

In assay [1], `O=[N+]([O-])c1cn(CC(OCc2ccc(F)cc2F)c2ccc(Cl)cc2Cl)cn1` (racemic) displayed a minimal inhibitory concentration (MIC) of over 256 µg/mL.

On to `O=[N+]([O-])c1cn(CC(OCc2cc(F)ccc2F)c2ccc(Cl)cc2Cl)cn1` (racemic), for which the MIC in assay [1] is over 256 µg/mL.

Regarding `O=[N+]([O-])c1cn(CC(OCc2ccc(OC(F)(F)F)cc2)c2ccc(Cl)cc2Cl)cn1` (racemic), in assay [1], the MIC was over 256 µg/mL.

`O=[N+]([O-])c1cn(CC(OCc2cc(F)cc(F)c2)c2ccc(Cl)cc2Cl)cn1` (racemic) had a minimum inhibitory concentration (MIC) in assay [1] of over 256 µg/mL.

In turn, `O=[N+]([O-])c1cn(CC(OCc2cc(F)cc(F)c2)c2ccc(Cl)cc2Cl)c(Br)n1` (racemic) displayed an MIC in assay [1] of over 256 µg/mL.

Take `O=[N+]([O-])c1cn(CC(OCc2ccc(F)cc2)c2ccc(F)cc2F)cn1` (racemic): the MIC in assay [1] was over 256 µg/mL.

`O=[N+]([O-])c1cn(CC(OCc2ccc(OC(F)(F)F)cc2)c2ccc(F)cc2F)cn1` (racemic) registered an MIC in assay [1] of over 256 µg/mL.

For `O=[N+]([O-])c1cn(CC(OCc2cc(F)cc(F)c2)c2ccc(F)cc2F)cn1` (racemic), in assay [1], the MIC is over 256 µg/mL.

Consider `COc1nc([N+](=O)[O-])cn1CC(O)c1ccc(Cl)cc1Cl` (racemic), for which the minimum inhibitory concentration (MIC) in assay [1] worked out at 0.5 µg/mL (≈ 1.51 µM); in assay [2], 4 µg/mL (≈ 12 µM).

In the case of `COc1nc([N+](=O)[O-])cn1CC(O)c1ccc(F)cc1F` (racemic), the MIC in assay [1] and in assay [2] was 4 µg/mL (≈ 13.4 µM) each time.

With `COc1nc([N+](=O)[O-])cn1CC(O)c1ccc(F)cc1` (racemic), in assay [1], the minimum inhibitory concentration (MIC) was determined as 16 µg/mL (≈ 56.9 µM).

In turn, `COc1nc([N+](=O)[O-])cn1CC(O)c1ccc(Cl)cc1` (racemic) displayed an MIC in assay [1] of 16 µg/mL (≈ 53.7 µM).

In turn, `COc1nc([N+](=O)[O-])cn1CC(O)c1ccc([N+](=O)[O-])cc1` (racemic) returned an MIC in assay [1] of 16 µg/mL (≈ 51.9 µM).

`COc1nc([N+](=O)[O-])cn1CC(O)c1ccc(-c2ccccc2)cc1` (racemic): the minimal inhibitory concentration (MIC) in assay [1] came out at 0.5 µg/mL (≈ 1.47 µM); in assay [2], 1 µg/mL (≈ 2.95 µM).

Consider `CSc1nc([N+](=O)[O-])cn1CC(O)c1ccc(Cl)cc1Cl` (racemic), for which it took 16 µg/mL (≈ 45.9 µM) to inhibit growth in assay [1] (MIC).

Compound `COc1nc([N+](=O)[O-])cn1CC(O)c1ccccc1` (racemic) returned an MIC in assay [1] of 8 µg/mL (≈ 30.4 µM).

In assay [1], `COc1nc([N+](=O)[O-])cn1CC(O)c1ccc(C)cc1C` (racemic) displayed an MIC of 16 µg/mL (≈ 54.9 µM). This MIC is about 2-fold higher than that of the compound before.

In turn, `COc1nc([N+](=O)[O-])cn1CC(OCc1ccc(Cl)cc1)c1ccc(Cl)cc1Cl` (racemic) returned an MIC in assay [1] of over 256 µg/mL.

For `CSc1nc([N+](=O)[O-])cn1CC(OCc1ccc(F)cc1)c1ccc(Cl)cc1Cl` (racemic), the MIC in assay [1] is over 256 µg/mL.

Compound `COc1nc([N+](=O)[O-])cn1CC(OCc1ccc(OC(F)(F)F)cc1)c1ccc(Cl)cc1Cl` (racemic) gave a minimum inhibitory concentration (MIC) in assay [1] of over 256 µg/mL.

`COc1nc([N+](=O)[O-])cn1CC(OCc1ccc(Cl)cc1)c1ccc(F)cc1F` (racemic) returned a minimal inhibitory concentration (MIC) in assay [1] of over 16 µg/mL.

`COc1nc([N+](=O)[O-])cn1CC(OCc1ccc(F)cc1)c1ccc(F)cc1F` (racemic) displayed an MIC in assay [1] of over 32 µg/mL.

As to `COc1nc([N+](=O)[O-])cn1CC(OCc1ccc(OC(F)(F)F)cc1)c1ccc(F)cc1F` (racemic), in assay [1], the MIC is over 256 µg/mL.

As for `COc1nc([N+](=O)[O-])cn1CC(OCc1cc(F)cc(F)c1)c1ccc(Cl)cc1Cl` (racemic), in assay [1], the minimal inhibitory concentration (MIC) was over 256 µg/mL.

Regarding `COc1nc([N+](=O)[O-])cn1CC(OCc1ccc(F)cc1)c1ccc(Cl)cc1Cl` (racemic), in assay [1], the minimal inhibitory concentration (MIC) was over 256 µg/mL.

In turn, `CSc1nc([N+](=O)[O-])cn1CC(OCc1ccc(Cl)cc1)c1ccc(Cl)cc1Cl` (racemic) registered an MIC in assay [1] of over 256 µg/mL.

With `CSc1nc([N+](=O)[O-])cn1CC(OCc1cc(F)cc(F)c1)c1ccc(Cl)cc1Cl` (racemic), the minimal inhibitory concentration (MIC) in assay [1] was over 256 µg/mL.

In assay [1], `CSc1nc([N+](=O)[O-])cn1CC(OCc1ccc(Cl)cc1)c1ccc(F)cc1F` (racemic) yielded a minimum inhibitory concentration (MIC) of over 256 µg/mL.

`Clc1ccc(COC(Cn2ccnc2)c2ccc(Cl)cc2Cl)cc1` (stereo not given) [ECONAZOLE] showed a minimum inhibitory concentration (MIC) in assay [1] of 16 µg/mL (≈ 41.9 µM).

With `O=[N+]([O-])c1cn2c(n1)OC[C@@H](OCc1ccc(OC(F)(F)F)cc1)C2` [PRETOMANID], the MIC worked out at 0.13 µg/mL (≈ 0.362 µM) in assay [1] and 2 µg/mL (≈ 5.57 µM) in assay [2].
